Measurements published in ChEMBL document CHEMBL3286380, “Design and synthesis of lupeol analogues and their glucose uptake stimulatory effect in L6 skeletal muscle cells” (Bioorg Med Chem Lett, 2014).
Activity calls are given as the source filed them. The calls are words filed in the database; no cut-off is given here.

Tests used:
L6 [1] = assay: Increase in 2-[3H]-deoxyglucose uptake in rat L6 cells at 10 uM after 16 hrs by scintillation counting analysis (reference value: 0%); type: functional
[2] = target: T1, Solute carrier family 2, facilitated glucose transporter member 4 (Rattus norvegicus) (UniProt P19357); assay: Induction of GLUT4 translocation to cell surface in rat L6-GLUT4myc cells at 10 uM treated for 16 hrs followed by incubation for 3 hrs in serum free medium and insulin stimulation for 20 mins; type: cell-based
T1 sequence (whole entry): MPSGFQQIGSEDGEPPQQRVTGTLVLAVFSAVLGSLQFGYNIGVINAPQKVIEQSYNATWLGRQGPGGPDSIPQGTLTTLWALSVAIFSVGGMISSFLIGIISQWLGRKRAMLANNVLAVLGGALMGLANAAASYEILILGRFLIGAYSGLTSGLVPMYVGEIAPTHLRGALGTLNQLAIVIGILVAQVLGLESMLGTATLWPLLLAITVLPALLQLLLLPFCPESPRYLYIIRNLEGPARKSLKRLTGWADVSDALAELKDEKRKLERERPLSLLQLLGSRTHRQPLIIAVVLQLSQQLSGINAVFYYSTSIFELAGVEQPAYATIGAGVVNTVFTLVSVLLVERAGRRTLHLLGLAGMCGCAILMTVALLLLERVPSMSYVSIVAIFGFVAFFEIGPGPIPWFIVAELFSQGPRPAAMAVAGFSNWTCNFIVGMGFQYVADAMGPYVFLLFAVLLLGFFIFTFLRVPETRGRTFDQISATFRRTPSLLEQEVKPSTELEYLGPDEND
Outline: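 L6-GLUT4myc myotubes given compound (10 µM) for 16 h, the final 3 h in serum-free medium; a subset stimulated with insulin (100 nM) for 20 min before measuring surface GLUT4myc. Fold over basal control; mean ± SE, three independent experiments in triplicate.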

L6 [3] = assay: Potentiation of insulin-stimulated 2-[3H]-deoxyglucose uptake in rat L6 cells at 10 uM treated for 16 hrs followed by incubation for 3 hrs in serum free medium and insulin stimulation for 20 mins by scintillation counting analysis; type: functional, cell-based
Outline: (§1)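 Cells (L6 myotubes, 3T3-L1 adipocytes or HepG2 hepatic cells) treated with compound (10 µM) for 16 h, last 3 h serum-free, with or without insulin (100 nM, 20 min) before glucose uptake. Reported as fold stimulation over basal control; mean ± SE of three independent experiments, each in triplicate.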

L6 [4] = assay: Increase in 2-[3H]-deoxyglucose uptake in rat L6 cells after 16 hrs by scintillation counting analysis; type: functional, cell-based
Outline: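 Dose–response in L6 myotubes: vehicle (DMSO) or compound at 5, 10, 25 µM for 16 h before glucose uptake measurement; rosiglitazone 10 µM as positive control. Expressed as fold stimulation over control; mean ± SE of three independent experiments, each in triplicate.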

HepG2 = assay: Potentiation of insulin-stimulated 2-[3H]-deoxyglucose uptake in human HepG2 cells at 10 uM treated for 16 hrs followed by incubation for 3 hrs in serum free medium and insulin stimulation for 20 mins by scintillation counting analysis; type: functional, cell-based; outline: as §1
3T3-L1 = assay: Potentiation of insulin-stimulated 2-[3H]-deoxyglucose uptake in mouse 3T3L1 cells at 10 uM treated for 16 hrs followed by incubation for 3 hrs in serum free medium and insulin stimulation for 20 mins by scintillation counting analysis; type: functional, cell-based; outline: as §1
[5] = target: 5'-AMP-activated protein kinase catalytic subunit alpha-1 (Rattus norvegicus) (UniProt P54645); assay: Effect on AMPK-alpha phosphorylation at Thr-172 residue in rat L6 cells at 10 uM after 16 hrs by immunoblot analysis; type: cell-based
Outline: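 L6 myotubes exposed to compound (10 µM) for 16 h, then lysed; western blot for phospho-AMPK (Thr-172), quantified by densitometry relative to total AMPK. Mean ± SEM of three independent experiments.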

L6 [6] = assay: Increase in 2-[3H]-deoxyglucose uptake in rat L6 cells at 10 uM after 16 hrs by scintillation counting analysis relative to lupeol; type: functional
[7] = target: Insulin receptor (Rattus norvegicus) (UniProt P15127); assay: Effect on IR-beta phosphorylation in rat L6 cells at 10 uM treated for 16 hrs followed by incubation for 3 hrs in serum free medium and insulin stimulation for 20 mins by Western blot analysis; type: cell-based
Outline: (§2)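 L6 myotubes were exposed to compound (10 μM) for 16 h, serum-free for the last 3 h. One subset then received insulin (100 nM) for 20 min. Cells were lysed and equal protein amounts were western blotted. Densitometry gave pIRβ/IRβ, pIRS-1/IRS-1 and pAKT/AKT ratios. Three independent experiments, mean SEM.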

[8] = target: T2, Insulin receptor substrate 1 (Rattus norvegicus) (UniProt P35570); assay: Increase in IRS-1 phosphorylation in rat L6 cells at 10 uM treated for 16 hrs followed by incubation for 3 hrs in serum free medium and insulin stimulation for 20 mins by Western blot analysis; type: cell-based; outline: as §2
T2 sequence (whole entry): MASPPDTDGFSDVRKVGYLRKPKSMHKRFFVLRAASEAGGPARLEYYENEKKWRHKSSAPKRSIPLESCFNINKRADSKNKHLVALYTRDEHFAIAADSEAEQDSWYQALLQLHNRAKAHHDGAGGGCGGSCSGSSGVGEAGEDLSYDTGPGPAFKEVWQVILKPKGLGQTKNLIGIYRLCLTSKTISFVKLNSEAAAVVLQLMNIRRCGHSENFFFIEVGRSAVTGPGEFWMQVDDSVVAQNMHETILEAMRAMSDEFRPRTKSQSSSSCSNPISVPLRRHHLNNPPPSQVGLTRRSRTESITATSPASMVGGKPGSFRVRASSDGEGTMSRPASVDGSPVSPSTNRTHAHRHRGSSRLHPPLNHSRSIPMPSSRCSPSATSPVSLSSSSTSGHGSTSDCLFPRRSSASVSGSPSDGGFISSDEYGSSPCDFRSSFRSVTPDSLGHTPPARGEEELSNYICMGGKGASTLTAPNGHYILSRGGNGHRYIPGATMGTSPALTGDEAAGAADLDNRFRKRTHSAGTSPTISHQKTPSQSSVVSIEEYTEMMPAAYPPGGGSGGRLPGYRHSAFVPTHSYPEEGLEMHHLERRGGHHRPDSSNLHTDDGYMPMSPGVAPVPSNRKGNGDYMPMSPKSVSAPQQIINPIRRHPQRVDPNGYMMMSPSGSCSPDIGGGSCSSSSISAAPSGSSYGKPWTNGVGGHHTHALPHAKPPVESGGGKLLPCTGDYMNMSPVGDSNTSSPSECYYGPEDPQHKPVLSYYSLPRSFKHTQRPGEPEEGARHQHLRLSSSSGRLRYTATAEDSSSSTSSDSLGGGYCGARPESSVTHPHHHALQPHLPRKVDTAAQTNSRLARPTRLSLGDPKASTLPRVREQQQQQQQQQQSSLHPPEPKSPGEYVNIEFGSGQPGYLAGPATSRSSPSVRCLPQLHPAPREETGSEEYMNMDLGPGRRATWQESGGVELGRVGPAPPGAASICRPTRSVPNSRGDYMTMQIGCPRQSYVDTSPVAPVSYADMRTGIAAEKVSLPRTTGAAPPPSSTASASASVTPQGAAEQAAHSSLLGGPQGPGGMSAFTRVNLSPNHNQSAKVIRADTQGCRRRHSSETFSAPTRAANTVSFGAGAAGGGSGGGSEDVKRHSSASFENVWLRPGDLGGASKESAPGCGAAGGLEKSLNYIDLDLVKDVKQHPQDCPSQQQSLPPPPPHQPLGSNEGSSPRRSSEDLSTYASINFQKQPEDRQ

L6 [9] = assay: Potentiation of insulin-stimulated 2-[3H]-deoxyglucose uptake in rat L6 cells at 10 uM treated for 16 hrs followed by incubation for 3 hrs in serum free medium and insulin stimulation for 20 mins by scintillation counting analysis in presence of PI3K inhibitor wortmannin; type: functional, cell-based
Outline: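 L6 myotubes were given compound (10 μM) for 16 h, with or without wortmannin (50 nM). Insulin treatment followed, then glucose uptake was measured. Values are expressed as fold stimulation over basal control.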

[10] = target: T2, Insulin receptor substrate 1 (Rattus norvegicus); assay: Increase in IRS-1-mediated Akt phosphorylation in rat L6 cells at 10 uM treated for 16 hrs followed by incubation for 3 hrs in serum free medium and insulin stimulation for 20 mins by Western blot analysis; type: cell-based; outline: as §2

5'-AMP-activated protein kinase catalytic subunit alpha-1 (Rattus norvegicus), sequence (P54645 whole entry): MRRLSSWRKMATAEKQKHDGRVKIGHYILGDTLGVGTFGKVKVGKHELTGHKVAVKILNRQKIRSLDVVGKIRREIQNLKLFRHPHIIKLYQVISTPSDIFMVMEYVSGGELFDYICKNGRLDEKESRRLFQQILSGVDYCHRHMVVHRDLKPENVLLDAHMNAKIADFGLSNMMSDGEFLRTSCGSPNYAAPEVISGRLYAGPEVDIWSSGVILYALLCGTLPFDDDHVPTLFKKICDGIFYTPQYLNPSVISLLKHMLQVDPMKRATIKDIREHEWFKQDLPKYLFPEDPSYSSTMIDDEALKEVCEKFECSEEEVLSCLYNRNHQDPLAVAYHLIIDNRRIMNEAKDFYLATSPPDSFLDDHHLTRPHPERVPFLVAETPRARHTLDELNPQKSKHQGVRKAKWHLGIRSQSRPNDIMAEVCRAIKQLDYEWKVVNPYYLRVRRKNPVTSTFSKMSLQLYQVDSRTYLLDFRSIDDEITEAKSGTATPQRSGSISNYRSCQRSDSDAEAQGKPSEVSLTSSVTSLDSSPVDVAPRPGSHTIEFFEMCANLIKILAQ
Insulin receptor (Rattus norvegicus), sequence (P15127 27-759 limits assumed): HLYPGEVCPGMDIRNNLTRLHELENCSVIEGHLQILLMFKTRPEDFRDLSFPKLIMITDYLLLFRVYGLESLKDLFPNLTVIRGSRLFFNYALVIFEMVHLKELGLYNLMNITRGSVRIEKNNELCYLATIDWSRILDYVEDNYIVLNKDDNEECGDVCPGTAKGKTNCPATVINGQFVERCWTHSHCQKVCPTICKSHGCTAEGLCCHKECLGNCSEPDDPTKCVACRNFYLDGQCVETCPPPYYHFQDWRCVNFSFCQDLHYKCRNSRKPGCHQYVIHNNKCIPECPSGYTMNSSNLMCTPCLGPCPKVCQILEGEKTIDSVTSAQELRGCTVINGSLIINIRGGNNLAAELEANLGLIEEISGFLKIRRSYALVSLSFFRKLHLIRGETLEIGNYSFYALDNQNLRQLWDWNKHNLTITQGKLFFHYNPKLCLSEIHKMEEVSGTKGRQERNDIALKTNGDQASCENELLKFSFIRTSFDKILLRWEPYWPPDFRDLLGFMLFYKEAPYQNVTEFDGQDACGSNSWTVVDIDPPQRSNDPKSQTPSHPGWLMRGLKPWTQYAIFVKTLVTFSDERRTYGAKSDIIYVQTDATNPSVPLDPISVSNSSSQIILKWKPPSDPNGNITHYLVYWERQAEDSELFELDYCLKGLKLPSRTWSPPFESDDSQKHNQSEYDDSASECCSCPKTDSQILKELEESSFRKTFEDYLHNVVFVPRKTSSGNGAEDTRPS
Insulin receptor (Rattus norvegicus), sequence (P15127 764-1383 limits assumed): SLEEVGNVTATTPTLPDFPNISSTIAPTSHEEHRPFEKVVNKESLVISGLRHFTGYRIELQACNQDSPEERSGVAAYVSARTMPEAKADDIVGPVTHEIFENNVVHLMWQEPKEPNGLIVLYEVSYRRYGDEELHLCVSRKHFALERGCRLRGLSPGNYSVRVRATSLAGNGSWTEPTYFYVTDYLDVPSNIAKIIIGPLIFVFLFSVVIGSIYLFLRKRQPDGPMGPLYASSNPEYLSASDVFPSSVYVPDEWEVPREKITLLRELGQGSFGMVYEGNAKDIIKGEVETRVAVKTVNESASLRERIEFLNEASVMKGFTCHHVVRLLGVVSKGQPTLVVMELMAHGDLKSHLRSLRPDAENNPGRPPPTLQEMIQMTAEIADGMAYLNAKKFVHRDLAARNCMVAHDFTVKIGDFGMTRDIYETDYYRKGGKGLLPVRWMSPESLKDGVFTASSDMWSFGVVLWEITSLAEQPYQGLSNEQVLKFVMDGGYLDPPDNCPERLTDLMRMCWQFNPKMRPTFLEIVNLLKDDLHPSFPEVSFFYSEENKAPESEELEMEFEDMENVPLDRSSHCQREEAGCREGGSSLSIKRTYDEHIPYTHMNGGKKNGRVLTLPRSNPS

C=C(C=O)[C@@H]1CC[C@]2(C)CC[C@]3(C)[C@H](CC[C@@H]4[C@@]5(C)CC[C@H](OC(=O)CCc6ccc(Cl)cc6)C(C)(C)[C@@H]5CC[C@]43C)[C@@H]12
Activity (L6 [1]): 0.5%

CC1(C)[C@@H](O)CC[C@]2(C)[C@H]3CC[C@@H]4[C@H]5[C@H]([C@@H](C=O)C(O)c6ccccc6)CC[C@]5(C)CC[C@@]4(C)[C@]3(C)CC[C@@H]12 (stereo partly specified)
Activity (L6 [1]): 6.4%

CC1(C)[C@@H](OC(=O)CCc2ccc(Cl)cc2)CC[C@]2(C)[C@H]3CC[C@@H]4[C@H]5[C@H]([C@H]6C=NN(C(=O)CCc7ccc(Cl)cc7)C6)CC[C@]5(C)CC[C@@]4(C)[C@]3(C)CC[C@@H]12
Activity (L6 [1]): 2.8%

C=C(C=O)[C@@H]1CC[C@]2(C)CC[C@]3(C)[C@H](CC[C@@H]4[C@@]5(C)CC[C@H](OC(C)=O)C(C)(C)[C@@H]5CC[C@]43C)[C@@H]12
Activity [2]: Active
Activity (L6 [3]): Active
Activity (L6 [1]): 114.1%
Activity (L6 [4]): Dose-dependent effect
EC50 (L6 [4]): 5.2 µM
Activity (HepG2): Active
Activity (3T3-L1): Active
Activity [5]: inactive
fold change (FC) (L6 [6]): 4.5

C=C(CO)[C@@H]1CC[C@]2(C)CC[C@]3(C)[C@H](CC[C@@H]4[C@@]5(C)CC[C@H](OC(C)=O)C(C)(C)[C@@H]5CC[C@]43C)[C@@H]12
Activity (L6 [1]): 22.2%

C#CCOCC(=C)[C@@H]1CC[C@]2(C)CC[C@]3(C)[C@H](CC[C@@H]4[C@@]5(C)CC[C@H](OC(C)=O)C(C)(C)[C@@H]5CC[C@]43C)[C@@H]12
Activity (L6 [1]): 19.2%

CC1(C)[C@@H](OC(=O)/C=C/c2ccccc2)CC[C@]2(C)[C@H]3CC[C@@H]4[C@H]5[C@H](C6C=NN(C(=O)/C=C/c7ccccc7)C6)CC[C@]5(C)CC[C@@]4(C)[C@]3(C)CC[C@@H]12 (stereo partly specified)
Activity [2]: Active
Activity (L6 [3]): Active
Activity [7]: inactive
Activity [8]: Active
Activity (L6 [1]): 107.3%
Activity (L6 [4]): Dose-dependent effect
EC50 (L6 [4]): 4.9 µM
Activity (HepG2): Active
Activity (3T3-L1): Active
Activity [5]: inactive
Activity (L6 [9]): inactive
Activity [10]: Active

C=C(C)[C@@H]1CC[C@]2(C)CC[C@]3(C)[C@H](CC[C@@H]4[C@@]5(C)CC[C@H](O)C(C)(C)[C@@H]5CC[C@]43C)[C@@H]12 [LUPEOL]
Activity (L6 [1]): 26.8%

CC1(C)[C@@H](O)CC[C@]2(C)[C@H]3CC[C@@H]4[C@H]5[C@H]([C@H]6C=NOC6c6ccccc6)CC[C@]5(C)CC[C@@]4(C)[C@]3(C)CC[C@@H]12 (stereo partly specified)
Activity (L6 [1]): 13.2%

CC(=O)O[C@H]1CC[C@]2(C)[C@H]3CC[C@@H]4[C@H]5[C@H]([C@@H]6C=COC6)CC[C@]5(C)CC[C@@]4(C)[C@]3(C)CC[C@H]2C1(C)C
Activity (L6 [1]): 3.6%

CC(C)C(Br)C(=O)O[C@H]1CC[C@]2(C)[C@H]3CC[C@@H]4[C@H]5[C@H]([C@H]6C=NN(C(=O)C(Br)C(C)C)C6)CC[C@]5(C)CC[C@@]4(C)[C@]3(C)CC[C@H]2C1(C)C (stereo partly specified)
Activity (L6 [1]): 8.4%

C=CCOCC(=C)[C@@H]1CC[C@]2(C)CC[C@]3(C)[C@H](CC[C@@H]4[C@@]5(C)CC[C@H](OC(C)=O)C(C)(C)[C@@H]5CC[C@]43C)[C@@H]12
Activity (L6 [1]): 8.5%

C=C(C=O)[C@@H]1CC[C@]2(C)CC[C@]3(C)[C@H](CC[C@@H]4[C@@]5(C)CC[C@H](O)C(C)(C)[C@@H]5CC[C@]43C)[C@@H]12
Activity [2]: Active
Activity (L6 [3]): Active
Activity [7]: inactive
Activity [8]: Active
Activity (L6 [1]): 173.1%
Activity (L6 [4]): Dose-dependent effect
EC50 (L6 [4]): 4.2 µM
Activity (HepG2): Active
Activity (3T3-L1): Active
Activity [5]: inactive
Activity (L6 [9]): inactive
Activity [10]: Active

CC1(C)[C@@H](O)CC[C@]2(C)[C@H]3CC[C@@H]4[C@H]5[C@H]([C@H]6C=NNC6)CC[C@]5(C)CC[C@@]4(C)[C@]3(C)CC[C@@H]12
Activity (L6 [1]): 16.1%

CN(CCOc1ccc(CC2SC(=O)NC2=O)cc1)c1ccccn1 (stereo unspecified) [ROSIGLITAZONE]
Activity (L6 [1]): 112.4%
EC50 (L6 [4]): 4.8 µM

C=CC1=COC[C@@H]1[C@@H]1CC[C@]2(C)CC[C@]3(C)[C@H](CC[C@@H]4[C@@]5(C)CC[C@H](OC(C)=O)C(C)(C)[C@@H]5CC[C@]43C)[C@@H]12
Activity (L6 [1]): 2.1%

C=C(C=O)[C@@H]1CC[C@]2(C)CC[C@]3(C)[C@H](CC[C@@H]4[C@@]5(C)CC[C@H](OC(=O)C(Br)C(C)C)C(C)(C)[C@@H]5CC[C@]43C)[C@@H]12 (stereo partly specified)
Activity (L6 [1]): 3.1%

C=C(C=O)[C@@H]1CC[C@]2(C)CC[C@]3(C)[C@H](CC[C@@H]4[C@@]5(C)CC[C@H](OC(=O)/C=C/c6ccccc6)C(C)(C)[C@@H]5CC[C@]43C)[C@@H]12
Activity [2]: Active
Activity (L6 [3]): Active
Activity (L6 [1]): 98.3%
Activity (L6 [4]): Dose-dependent effect
EC50 (L6 [4]): 6.2 µM
Activity (HepG2): Active
Activity (3T3-L1): Active
Activity [5]: inactive
